The list is not random: actives were taken first. Their share in the collection is about 2.5%.
ADAM10 inh: inhibitors of human ADAM10; O14672; recombinant ADAM10, EDANS/DABCYL FRET peptide cleavage, 3 h; inhibition, % at 7 µM; AID 720582; 370,000 tested, 0.62% active;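 active = inhibition above a per-campaign cutoff equal to the mean of compounds falling between control-based bounds plus 3 SD, cut at about 20% in these data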;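 also: 0% = DMSO wells while the 100% control is not disclosed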
NR2E3 ag-1: activates human NR2E3 receptor; Q9Y5X4; CHO-S Gal4-NCOR/VP16-NR2E3 two-hybrid, luciferase; inhibition of corepressor binding, % at 3.98 µM; 360,000 tested, 0.35% active; AID 602229;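 active = inhibition above the mean of all tested compounds plus 3 SD, cut at about 70% in these data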;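 also: 0% = DMSO with NR2E3 transfected cells and 100% = cells lacking NR2E3 construct; higher means lower luciferase signal from less NR2E3 corepressor binding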
GASC-1 inh: human JMJD2C demethylase inhibition; Q9H3R0; 330,000 tested, 0.069% active; inhibition, % at 2.35 µM; GST-JMJD2C(1-420) H3K9me3 demethylation, DELFIA europium;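 active = more than half of a compound's replicate wells show inhibition beyond 50%, single wells judged on their own value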;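 also: signal counts dimethyl H3K9 product captured on neutravidin plate; 0% = median of DMSO wells and 100% = 0.3 times that DMSO median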
Target sequence (Q9H3R0 1-420 limits assumed): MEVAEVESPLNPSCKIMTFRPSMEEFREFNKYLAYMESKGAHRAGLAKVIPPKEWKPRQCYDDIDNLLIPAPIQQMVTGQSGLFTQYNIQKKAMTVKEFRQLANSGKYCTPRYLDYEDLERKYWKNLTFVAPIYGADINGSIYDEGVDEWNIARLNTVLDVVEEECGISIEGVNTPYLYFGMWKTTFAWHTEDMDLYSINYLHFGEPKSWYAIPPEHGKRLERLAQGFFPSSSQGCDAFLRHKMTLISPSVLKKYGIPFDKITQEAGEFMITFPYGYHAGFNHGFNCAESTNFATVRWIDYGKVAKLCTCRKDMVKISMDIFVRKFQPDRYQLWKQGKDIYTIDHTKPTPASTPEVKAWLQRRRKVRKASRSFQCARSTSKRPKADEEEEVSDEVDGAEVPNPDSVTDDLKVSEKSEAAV
proKLK7 act: activators of human kallikrein-7 zymogen. purified proKLK7, EDANS-DABCYL substrate fluorescence; 100% is mature enzyme control, 0% vehicle. P49862. activation, % at 7 µM. AID 652039. 370,000 tested, 0.9% active;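 active = activation above the mean of all tested compounds plus 3 SD, computed per campaign excluding outliers beyond control limits, cut at about 13% in these data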
Target sequence (P49862 whole entry, looked up): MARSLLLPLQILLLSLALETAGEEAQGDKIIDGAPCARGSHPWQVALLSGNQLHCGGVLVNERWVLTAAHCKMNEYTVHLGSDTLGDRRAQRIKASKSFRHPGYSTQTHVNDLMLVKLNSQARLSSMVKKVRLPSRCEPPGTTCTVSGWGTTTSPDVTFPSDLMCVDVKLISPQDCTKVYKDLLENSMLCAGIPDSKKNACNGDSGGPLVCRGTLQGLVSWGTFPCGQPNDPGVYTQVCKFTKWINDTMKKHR
ADAM17 inh: ADAM17 inhibition, QFRET primary screen; 370,000 tested, 0.83% active; inhibition, % at 6.95 µM; recombinant ADAM17, EDANS/DABCYL FRET peptide cleavage; P78536; AID 720648;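 active = inhibition above the mean of compounds lying between control limits plus 3 SD, set per campaign, cut at about 8.5% in these data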;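 also: 0% = DMSO-only wells as the low control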
NR2E3 ag-2: activates human photoreceptor nuclear receptor NR2E3; Q9Y5X4; GST-NR2E3/biotin-RetCOR TR-FRET, 1536-well; 320,000 tested, 0.12% active; AID 2300; inhibition of corepressor binding, % at 4.78 µM;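 active = percent inhibition above the cutoff of mean plus 3 SD of all tested compounds, set per screening campaign, cut at about 20% in these data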;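 also: 0% = DMSO wells and 100% = biotin wells as full block of FRET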
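Material: NR2E3–RetCOR corepressor complex / Amount: 1.35 nM GST-NR2E3 / Medium: Tris pH 7.5 / Compound: single nominal compound dose of 4.8 µM / Incubation: 5 h at 4 °C / Technique: TR-FRET, Eu(K)-anti-GST donor, streptavidin-D2 acceptor, ex 340, em 617/671 nm / Read-out basis: percent loss of FRET ratio relative to control wells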
KLK7 act conf: confirmation of human kallikrein-7 zymogen activators | 3,200 tested, 68% active | activation, % at 7 µM | shares compounds with proKLK7 act | purified proKLK7, EDANS-DABCYL substrate fluorescence; scaled: vehicle 0, mature enzyme 100 | AID 686949;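 active = activation, as change over the incubation, above the mean of all tested compounds plus 3 SD, cut at about 13% in these data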
EDANS interfere: optically interferes with EDANS-DABCYL signal, flagging KLK7 hits | shares compounds with proKLK7 act | EDANS-DABCYL substrate fluorescence interference, no enzyme, 4 h; solvent 0%, active enzyme control 100% | activation, % at 7 µM | 3,200 tested, 80% active | AID 686952;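 active = activation above the all-compound mean plus 3 SD, ignoring values outside control-based bounds, cut at about 4.8% in these data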;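 also: value is the 4 h activation minus the activation read at time zero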
K7 EDANS ctr: EDANS fluorescence interference in dose response, no enzyme; shares compounds with proKLK7 act; EDANS-DABCYL peptide fluorescence interference; EC50, µM; 250 tested, 20% active; AID 720493;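 active = compounds that raise the fluorescence signal in this interference counterscreen, with EC50 at or below 10 µM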;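 also: intact quenched peptide substrate alone read at 355 nm excitation and 520 nm emission; signal is fluorescence gain from T0 to T4 after four hours at room temperature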
Starred values were filed as active, the others as inactive; i = inactive; u = inconclusive; x = no result given.

SMILES	ADAM10 inh	NR2E3 ag-1	GASC-1 inh	proKLK7 act	ADAM17 inh	NR2E3 ag-2	KLK7 act conf	EDANS interfere	others
COc1ccc(OC)c(/C=C/C(=O)OCC(=O)Nc2nnc(-c3ccccc3)o2)c1	-200	-25	4	-12	-63	7	x	x
CCc1ccc(N2C(=O)C[C@@](C#N)(C(=O)OC)[C@H]2c2ccccc2)cc1	-4	x	x	0	-3	x	x	x
C=CC[C@H](CC(=O)N(CCO)Cc1ccccc1)C(=O)N[C@H](COC(=O)[C@@H](CC=C)Cc1ccc(F)cc1)C(C)(C)C	16	-17	x	0	7	x	x	x
O=C(O)CCc1nn2c3ccccc3n(CCN3CCCCC3)c2nc1=O	-242	12	7	46*	-81	0	8	11*
COCCn1c(C)nnc1SCC(=O)Nc1ccccc1[N+](=O)[O-]	-2	16	-23	39*	-3	4	0	0
CCOc1cc(C(=O)Nc2ccc(S(=O)(=O)N3CCCCC3)cc2)ccc1OCC(=O)N1CCOCC1	1	-37	35	20*	-1	-1	14*	15*
Cc1ccc(C(=O)Nc2cccc3cccnc23)cc1C	2	-79	-1	0	-4	-2	x	x
CC(CN1CCCCC1)NC(=O)c1scnc1-c1ccccc1 (stereo not drawn)	2	-10	x	-1	0	x	x	x
Cc1c(-n2cc(C(=O)c3cc(F)ccc3O)cc(C#N)c2=O)c(=O)n(-c2ccccc2)n1C	3	-34	-13	2	-1	1	x	x
Nn1c(SCc2ccc(Br)cc2)nnc1-c1n[nH]c2c1CCC2	4	x	x	0	3	x	x	x
CC[C@]12c3[nH]c4cc(-c5ccco5)ccc4c3CCN1C(=O)[C@@H](CC(=O)NCCc1ccccn1)C[C@@H]2C(=O)N1CCN(C(=O)c2ccco2)CC1	i	-14	x	151*	-228	x	119*	138*
Cc1ccc(-c2cc(C(=O)NCC3(N(C)C)CCCCC3)c3ccccc3n2)o1	i	3	x	72*	-211	x	21*	46*
O=C(COc1ccc2cc(-c3ccccc3)c(=O)oc2c1)NCC1CCC(C(=O)O)CC1 (stereo not drawn)	i	-4	-1	21*	i	4	60*	72*
O=C(CSc1nnc(CNC(=O)c2c(F)cccc2F)o1)NCCc1ccccc1	-11	23	20	0	-7	-1	x	x
O=C(O)CCC(=O)NCc1c(Cl)cccc1Sc1ccc(Cl)cc1	5	4	-3	0	-5	3	x	x
Cc1[nH]n(-c2ccccc2)c(=O)c1C=Nc1cnc2ccccc2c1	i	-12	8	46*	-214	-1	21*	22*
CSc1ccc(/C=C/C(=O)OCC(=O)NC2CCS(=O)(=O)C2)cc1 (stereo not drawn)	i	17	1	23*	-310	5	20*	16*	K7 EDANS ctr=>69
CC(=O)Nc1cc2c3c(cccc3c1)-c1ccccc1-2	i	-47	x	89*	-481	x	28*	-18	K7 EDANS ctr=9.9*
O=C(NCc1ccco1)c1cccc(-c2cncc3nccn23)c1	i	-21	x	16*	-323	x	20*	19*
CCOc1cc2c(cc1OCC)C(c1ccccc1)N(c1ccccc1)C(=O)C2 (stereo not drawn)	-2	1	-3	1	-2	0	x	x
CCN(CC)Cc1c(O)ccc2c(=O)c(-c3ccccc3)coc12	i	-28	-2	26*	-455	0	23*	31*
CC[C@]12c3[nH]c4cc(-c5ccco5)ccc4c3CCN1C(=O)[C@@H](CC(=O)NCCC1=CCCCC1)C[C@@H]2C(=O)N1CCN(C(=O)c2ccco2)CC1	x	10	x	x	x	x	x	x
Cc1[nH]nc2c1C(c1ccc(F)cc1)C1=C(CC(C)(C)CC1=O)N2 (stereo not drawn)	i	-3	8	14*	-157	4	9	12*
O=C(CN1c2cccc3cccc(c23)S1(=O)=O)N1CCCCC1	-295	9	-11	15*	-80	x	12	13*
Cc1ccc2c(c1)/C(=C/c1ccccc1C)C(=O)N2	0	-21	-7	0	2	-1	x	x
SMILES	ADAM10 inh	NR2E3 ag-1	GASC-1 inh	proKLK7 act	ADAM17 inh	NR2E3 ag-2	KLK7 act conf	EDANS interfere	others
COc1ccc(OC)c2c(N3CCN(C)CC3)cc(C(F)(F)F)nc12	-56	-12	-24	13*	-22	5	9	15*
Cc1ccc(NC(=O)CSCC(=O)N(C)Cc2c(F)cccc2Cl)cc1	-3	-22	x	-1	-1	x	x	x
Cc1nc2ccc(NC(=O)Cc3ccccc3F)cc2s1	0	-99	-2	0	-2	0	x	x
Cc1ccc2c(c1)COc1c3ccc(C(=O)N[C@@H](C)CO)cc3nn1-2	-500	-83	2	14*	-146	-3	7	4
CNc1ccccc1C(=O)OCC(=O)N(CCOC)c1c(N)n(CC(C)C)c(=O)[nH]c1=O	i	-8	-11	20*	-411	-1	18*	16*
CC(OC(=O)Cn1cc(C(F)(F)F)ccc1=O)C(=O)N(C)c1ccccc1 (stereo not drawn)	3	17	-10	0	3	x	x	x
COc1ccc(C2Nc3ccccc3C(=O)N2Cc2ccco2)cc1COc1c(C)cc(NC(C)=O)cc1C (stereo not drawn)	i	x	x	x	-246	x	x	x
CCN(CC)S(=O)(=O)c1cccc(C(=O)N[C@H](C(=O)OCC(N)=O)C(C)C)c1	-4	23	13	0	-2	0	x	x
CCOC(=O)C1(Cc2ccccc2)C(=O)N(CCCN(C)C)c2ccccc21 (stereo not drawn)	0	0	-3	-1	0	5	x	x
Cc1cc(C)nc(N2CCC(C(=O)N(C)CCc3ccccn3)CC2)n1	-25	x	x	1	-10	x	x	x
CC1=C(C#N)C(c2cccnc2)C2=C(CC(C)(C)CC2=O)N1 (stereo not drawn)	i	-23	0	38*	-477	-4	67*	52*	K7 EDANS ctr=>70
COc1ccc(/C=C2\SC(=O)N(CC(=O)NC3CCS(=O)(=O)C3)C2=O)cc1 (stereo not drawn)	0	10	u	-1	-6	-1	x	x
CCC1CCCCN1S(=O)(=O)c1ccc(C(=O)N(CCCN(C)C)c2nc3cc4c(cc3s2)OCO4)cc1 (stereo not drawn)	6	-15	-17	0	2	1	x	x
COC(CNC(=O)c1ccc2nc3ccccc3c(=O)n2c1)OC	i	-43	-28	28*	-374	1	62*	68*

Source: PubChem BioAssay (several laboratories)
